Source: PubChem
ALR inh = human ALR oxidase inhibition via reduced H2O2; purified ALR, DTT oxidation, H2O2 HRP-luminol luminescence; inhibition, % (concentration not given with the values); AID 485317; P55789; actives 3.8% (n = 290,000);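 active means mean replicate inhibition above about 79%, with every replicate also reaching it, limit read from the data; inconclusive means only one of the two criteria met; inactive means mean below limit and not every replicate reaching it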
Target sequence (P55789 whole entry, looked up): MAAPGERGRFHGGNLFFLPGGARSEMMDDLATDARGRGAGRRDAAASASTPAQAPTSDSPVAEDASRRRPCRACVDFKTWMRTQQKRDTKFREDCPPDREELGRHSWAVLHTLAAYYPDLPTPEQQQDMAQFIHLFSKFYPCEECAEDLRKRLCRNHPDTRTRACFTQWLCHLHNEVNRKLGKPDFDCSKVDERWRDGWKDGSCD
ZTA DNA inh = blocks Epstein-Barr virus ZTA, an EBNA-1 counter-screen; AID 2234; actives 0.15% (n = 320,000); ZTA-DNA binding, fluorescence polarization; inhibition, % at 11 µM; P03206; in the data active means inhibition above about 33%
Target sequence (P03206 whole entry, looked up): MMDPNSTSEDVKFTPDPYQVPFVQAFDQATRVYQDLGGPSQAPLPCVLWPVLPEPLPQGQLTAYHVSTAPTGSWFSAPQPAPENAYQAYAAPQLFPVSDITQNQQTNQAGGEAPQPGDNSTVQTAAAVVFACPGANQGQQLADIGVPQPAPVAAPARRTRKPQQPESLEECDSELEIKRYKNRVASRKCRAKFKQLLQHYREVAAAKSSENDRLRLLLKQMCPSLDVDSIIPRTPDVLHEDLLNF
PfM18AAP inh = PfM18AAP enzyme inhibition. recombinant PfM18AAP, H-Glu-NHMec fluorogenic cleavage. inhibition, % at 7.35 µM. actives 1.2% (n = 290,000);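 active means inhibition above the campaign mean inhibition over all tested compounds plus 3 SD, cut at about 28% in these data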;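 further: 0% = plate median of test compound wells and 100% = 2 mM ZnCl2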
core dimer inh = blocks dimerization of HCV core protein; actives 0.33% (n = 300,000); AID 1899; TR-FRET GST/Flag-core106 dimerization, 1536-well; inhibition, % at 5 µM;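 active means inhibition above the mean of all tested compounds plus 3 SD, set per screening campaign, cut at about 45% in these data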
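System – GST-tagged and Flag-tagged HCV core protein residues 1-106 · Repeats – one well for each compound · Technique – TR-FRET 671 and 617 nm emission · Doses – one concentration, 5 µM, in 0.5% DMSO · Times – 4 h, 22.5 °C incubation · Also added – Eu donor and XL665 acceptor anti-tag antibodies · Measure – percent inhibition of core106 dimerization signal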
NS3 helicase inh = blocks Hepatitis C virus NS3 helicase unwinding; NS3 helicase DNA unwinding, Cy5 molecular beacon fluorescence; inhibition, % at 10.9 µM; actives 0.56% (n = 290,000); AID 1800;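 active means inhibition above the mean of all tested compounds plus 3 SD, set per campaign, cut at about 35% in these data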;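 further: 0% = DMSO wells and 100% = thioflavine S control wells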
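assay system = NS3 helicase fragment of HCV | buffer or medium = MOPS pH 6.5, MgCl2, DTT, Tween20, BSA | timing = 60 min unwinding reaction at 25 °C after ATP addition | signal = Cy5 beacon fluorescence read at start and 1 h | read-out basis = % inhibition of unwinding | control set = low DMSO, high thioflavine S at 110 µM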
EBNA-1 inh = blocks EBNA-1 binding to DNA. AID 1950. EBNA-1 DNA binding, fluorescence polarization. actives 0.34% (n = 300,000). inhibition, % at 14.8 µM; in the data active means inhibition above about 28%
* hit, by the source's call; ? = inconclusive; . = no result given. Most compounds without a hit are left out; they make up all but 5.2% or so of the library.

SMILES	ALR inh	ZTA DNA inh	PfM18AAP inh	core dimer inh	NS3 helicase inh	EBNA-1 inh
NS(=O)(=O)c1ccc(CCNC(=O)c2coc3ccccc3c2=O)cc1	12.6	-1.5	-0.1	0.7	0.3	-11.3
COc1ccc(C(=O)NN=C2CCCC2)c(OC)c1	-0.6	9.1	-3.0	-8.1	-3.5	-17.0
OC(COCc1ccccc1)CN1CCN(c2ccccc2)CC1 (stereo not drawn)	82.2*	22.9	-8.5	-3.2	3.8	15.8
Cc1c(C)n(CCc2ccccc2)c2ncnc(NCCCO)c12	.	5.6	-13.9	2.4	-14.9	1.6
CNc1cncc(C(=O)O)c1	-11.2	-18.7	-0.5	-4.0	6.5	42.0*
CCn1c(SCC(=O)Nc2ccc(N3CCOCC3)cc2)nnc1-c1ccco1	97.6*	5.0	.	-1.1	.	-5.5
COc1cc(/C=N/NC(N)=O)ccc1OCC(=O)N1C(C)CCCC1C (stereo not drawn)	-3.2	1.9	-7.1	0.4	2.4	-13.5
Cc1ccc2nc(SCC(=O)Nc3ccc4c(c3)OCCO4)nc(=O)n2c1	98.3*	-0.5	.	-3.3	.	5.0
CN(C)Cc1c(O)ccc2c3c(c(=O)oc12)CCCCC3	89.8*	9.9	19.4	3.1	3.5	7.8
CCOC(=O)N1CCN(C(=O)COC(=O)C2CCN(S(=O)(=O)c3ccc(C)c(C)c3)CC2)CC1	-4.5	-10.2	.	-1.8	.	-0.2
CC(C)N1CCN(S(=O)(=O)c2ccc3ccccc3c2)CC1	.	132.8*	0.2	3.8	-0.6	153.2*
Cc1nc(C)c(C(=O)N2CCCC(C(=O)c3cc(F)ccc3F)C2)s1 (stereo not drawn)	-4.4	-10.4	-1.6	11.2	0.9	5.2
CCCCCCSc1nc(O)c(C2OC(=O)c3c2ccc(OC)c3OC)c(=O)n1-c1ccccc1 (stereo not drawn)	98.0*	23.0	8.4	30.9	19.5	8.2
COc1ccccc1NC(=O)CSC(N)=O	99.3*	-4.6	-29.5	-0.8	7.7	-7.9
O=c1cc(CN2CCc3ccccc32)c2ccc(O)cc2o1	99.4*	14.5	10.2	23.3	-2.2	3.9
O=C(Nc1nccs1)C(Br)C(Br)c1ccccc1 (stereo not drawn)	3.2	12.1	30.6*	6.3	9.0	7.8
O=C(NC12CC3CC(CC(C3)C1)C2)c1c(Cl)cccc1Cl	-1.4	-10.1	1.2	-4.5	-0.7	0.1
COc1ccc(C(=O)Oc2ccc(/C=N/Nc3ccc(Cl)c(C(=O)O)c3)cc2OC)cc1	60.6	10.6	11.9	23.2	-17.9	9.0
CCc1ccccc1NC(=O)c1ccc2nc(N3CCOCC3)sc2c1	.	-0.3	-1.4	-8.0	-8.2	-7.9
O=C(Cn1c(=O)oc2cc(S(=O)(=O)N3CCc4ccccc43)ccc21)N1CCCCC1	87.8*	14.8	-1.4	3.0	0.0	9.6
COc1ccc(N(C(C)=O)S(=O)(=O)c2cccc3cccnc23)cc1	-23.1	18.6	-1.9	-0.1	-5.8	3.5
COc1ccccc1OCCCOc1ccc(/C=C2\SC(=O)NC2=O)cc1OC	12.2	7.0	4.7	18.0	24.8	10.9
O=C(O)CN1C(=O)/C(=C\c2cccc(OCc3ccccc3)c2)SC1=S	83.4*	-6.8	12.6	8.9	25.5	-0.5
COCc1cc(CNC(=O)C2CCC(=O)N(Cc3cccc(OC)c3)C2)[nH]n1 (stereo not drawn)	.	.	-6.3	.	-6.6	.
CCC(C)(C)C1CCc2c(sc(NC(=O)c3ccccc3C(=O)O)c2C#N)C1 (stereo not drawn)	62.9	15.9	-8.3	13.1	20.2	10.2
SMILES	ALR inh	ZTA DNA inh	PfM18AAP inh	core dimer inh	NS3 helicase inh	EBNA-1 inh
C=C(C)COc1ccc(-c2n[nH]c(C)c2-c2ccc(OC)c(OC)c2)c(O)c1	.	-4.0	5.1	1.8	-17.6	-4.2
COc1cc(-c2csc(CCn3nc(C)cc3C)n2)cc(OC)c1OC	98.9*	13.2	5.8	1.8	-3.0	-8.2
CO/N=C/c1ccc(N2CCN(C(=O)c3cccc(C(F)(F)F)c3)CC2)c([N+](=O)[O-])c1	-16.9	7.0	0.1	5.0	-15.2	-2.1
Cc1cccc(C(=O)NC(=S)NNC(=O)COc2c(C)cccc2C)c1	65.5	0.3	29.5*	-1.0	13.5	-7.5
CC(=O)c1cccc(NC(=O)CSc2nc(=O)n(CCCN3CCOCC3)c3c2CCC3)c1	97.8*	-9.8	.	-1.6	.	-5.8
O=C(Nc1ccnn1C1CCN(C2CCC2)CC1)c1ccccc1	-1.9	6.5	-4.5	-0.2	2.5	8.3
Cc1csc(Nc2ccccc2)n1	98.5*	-0.8	1.4	-2.5	9.9	-3.4
CCCCNC(=O)CCc1nc2cccnc2n1Cc1ccccc1	2.3	-0.5	2.4	-3.6	4.2	-1.4
CC(C)(CCC(=S)N1CCOCC1)C1CCCCC1	-3.1	-1.6	30.2*	-1.3	-4.2	-4.6
Cc1ccc(C(=O)OCC(=O)Nc2ccccc2N2CCOCC2)cc1	92.0*	-9.0	1.2	-0.4	0.1	-7.1
O=C(NCCN1CCN(c2ccccc2)CC1)c1ccccc1F	98.7*	0.1	-7.3	-2.8	0.0	-9.3
Cc1ccc2c(c1)c(/C=C/c1cc[n+](C)cc1)c(C)n2C	85.5*	.	-4.1	.	-18.3	.
O=C(CN1CCN(c2ccc(O)cc2)CC1)Nc1ccc(SC(F)F)cc1	36.7	-8.9	28.1*	4.9	17.8	1.6
Cc1ccc(C(=O)CSc2nc(C)cc(=O)[nH]2)cc1	97.9*	-0.6	-8.7	-2.8	4.2	-5.1
CCCCCCCCN1[C@@H](CC(=O)O)c2ccc(C(F)(F)F)cc2S1(=O)=O	97.4*	3.8	.	-30.8	.	7.4
Cc1n[nH]c(=S)n1-c1cccc(Cl)c1	94.5*	-32.3	22.4	-4.5	-9.3	4.3
COc1ccccc1CNC(=O)CN1C(=O)NC2(CCC(C)CC2)C1=O (stereo not drawn)	-1.4	.	.	.	.	.
COc1ccccc1NS(=O)(=O)c1cc(NC(=O)COc2ccccc2)ccc1N1CCOCC1	-1.1	.	.	.	.	.
Cc1cc(C)c2c(N)c(C(=O)NN3CC(=O)N(c4ccccc4)CC3=O)sc2n1	-9.6	-2.3	0.7	3.5	-6.6	-0.7
COc1ccccc1NCCC(=O)OCC(=O)Nc1ccccc1F	99.2*	.	.	.	.	.
Cc1ncc(CO)c(/C=N/NC(=O)c2ccc(O)cc2)c1O	57.5	11.7	6.1	-7.5	-2.0	-6.5
CCOc1ccc(C2C(C(=O)c3ccc(C)o3)=C(O)C(=O)N2c2cc(C)on2)cc1OC (stereo not drawn)	3.3	-10.0	6.3	-5.4	18.4	-6.5
Cc1ccc(CNC(=O)CCCn2nc(C)c3c(C)n(-c4ccccc4)nc3c2=O)cc1	0.9	-2.1	3.2	10.0	-2.3	-4.5
